Test results as given in ChEMBL document CHEMBL1128483, “Peptide mimetics of thyrotropin-releasing hormone based on a cyclohexane framework: design, synthesis, and cognition-enhancing properties” (1995).

Legend:
Type in all cases: functional
[1] = system: Mus musculus; experiment: Activity was evaluated in C57BL/10 mice by Morris water Maze test and mean latency for TRH was reported at 0.01 mg/Kg i.p. dosage.
In short: (§1)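 Male C57BL/10 mice (17–21 g, housed 10 per group, food and water ad libitum). Drug in saline or 5% acacia, 10 mL/kg, given ip 30 min before the first of four trials to find a hidden submerged platform. Score was each mouse's mean total latency over the four trials; group mean ± SEM. Vehicle group included. Analysis: one-way ANOVA, then Dunnett t-test versus vehicle, p < 0.05.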

[2] = system: Mus musculus; experiment: Activity was evaluated in C57BL/10 mice by Morris water Maze test and mean latency for TRH was reported at 0.1 mg/Kg i.p. dosage.; in short: as §1
[3] = system: Mus musculus; experiment: Activity was evaluated in C57BL/10 mice by Morris water Maze test and mean latency for TRH was reported at 1.0 mg/Kg i.p. dosage.; in short: as §1
[4] = system: Mus musculus; experiment: Activity was evaluated in C57BL/10 mice by Morris water Maze test and mean latency for TRH was reported at 0.003 mg/Kg p.o. dosage.
In short: (§2)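 Spatial water-maze task in male C57BL/10 mice (17–21 g, group-housed, ad libitum food and water). Oral dosing (saline or 5% acacia vehicle, 10 mL/kg) 30 min before four trials locating a submerged platform. Latency recorded per trial; the mean total over the four trials was the animal's score, reported as mean ± SEM. Vehicle controls included. Groups compared with vehicle by one-way ANOVA and Dunnett t-test (p < 0.05).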

[5] = system: Mus musculus; experiment: Activity was evaluated in C57BL/10 mice by Morris water Maze test and mean latency for TRH was reported at 0.03 mg/Kg i.p. dosage.; in short: as §1
[6] = system: Mus musculus; experiment: Activity was evaluated in C57BL/10 mice by Morris water Maze test and mean latency for TRH was reported at 0.03 mg/Kg p.o. dosage.; in short: as §2
[7] = system: Mus musculus; experiment: Activity was evaluated in C57BL/10 mice by Morris water Maze test and mean latency for TRH was reported at 0.3 mg/Kg i.p. dosage.; in short: as §1
[8] = system: Mus musculus; experiment: Activity was evaluated in C57BL/10 mice by Morris water Maze test and mean latency for TRH was reported at 3 mg/Kg i.p. dosage.; in short: as §1
[9] = system: Mus musculus; experiment: Activity was evaluated in C57BL/10 mice by Morris water Maze test and mean latency for TRH was reported at 0.00003 mg/Kg i.p. dosage.; in short: as §1
[10] = system: Mus musculus; experiment: Activity was evaluated in C57BL/10 mice by Morris water Maze test and mean latency for TRH was reported at 0.00003 mg/Kg p.o. dosage.; in short: as §2
[11] = system: Mus musculus; experiment: Activity was evaluated in C57BL/10 mice by Morris water Maze test and mean latency for TRH was reported at 0.0003 mg/Kg i.p. dosage.; in short: as §1
[12] = system: Mus musculus; experiment: Activity was evaluated in C57BL/10 mice by Morris water Maze test and mean latency for TRH was reported at 0.0003 mg/Kg p.o. dosage.; in short: as §2
[13] = system: Mus musculus; experiment: Activity was evaluated in C57BL/10 mice by Morris water Maze test and mean latency for TRH was reported at 0.003 mg/Kg i.p. dosage.; in short: as §1
[14] = system: Mus musculus; experiment: Activity was evaluated in C57BL/10 mice by Morris water Maze test and mean latency for TRH was reported at 10.0 mg/Kg i.p. dosage.; in short: as §1
[15] = system: Mus musculus; experiment: Activity was evaluated in C57BL/10 mice by Morris water Maze test and mean latency for TRH was reported at 3.0 mg/Kg i.p. dosage.; in short: as §1
[16] = system: Mus musculus; experiment: Activity was evaluated in C57BL/10 mice by Morris water Maze test and mean latency for TRH was reported at 0.001 mg/Kg i.p. dosage.; in short: as §1
[17] = system: Mus musculus; experiment: Activity was evaluated in C57BL/10 mice by Morris water Maze test and mean latency for TRH was reported at 0.3 mg/Kg p.o. dosage.; in short: as §2
[18] = system: Mus musculus; experiment: Activity was evaluated in C57BL/10 mice by Morris water Maze test and mean latency for TRH was reported at 3 mg/Kg p.o. dosage.; in short: as §2
[19] = system: Mus musculus; experiment: Activity was evaluated in C57BL/10 mice by Morris water Maze test and mean latency for TRH was reported at 0.01 mg/Kg p.o. dosage.; in short: as §2
[20] = system: Mus musculus; experiment: Activity was evaluated in C57BL/10 mice by Morris water Maze test and mean latency for TRH was reported at 0.1 mg/Kg p.o. dosage.; in short: as §2

Row | Compound | Mean latency [1] [s] | Mean latency [2] [s] | Mean latency [3] [s] | Mean latency [4] [s] | Mean latency [5] [s] | Mean latency [6] [s] | Mean latency [7] [s] | Mean latency [13] [s] | Mean latency [16] [s] | further results
1 | NC(=O)C[C@@H]1C[C@@H](Cc2c[nH]cn2)C[C@H](C[C@@H]2CCC(=O)N2)C1 | 57.12 | 46.09 | 24.19 |  |  |  |  |  |  | 
2 | NC(=O)C[C@@H]1C[C@H](Cc2c[nH]cn2)C[C@H](C[C@@H]2CCC(=O)N2Cc2ccccc2)C1 |  |  |  | 35.23 | 15.65 | 21.1 | 17.62 | 22.24 |  | Mean latency [8]: 31.62 s; Mean latency [9]: 62.15 s; Mean latency [10]: 46.67 s; Mean latency [11]: 33.29 s; Mean latency [12]: 30.9 s
3 | NC(=O)[C@@H]1CCCN1C(=O)[C@H](Cc1c[nH]cn1)NC(=O)[C@@H]1CCC(=O)N1 [PROTIRELIN] | 37.97 | 25.76 | 28.87 |  | 32.69 |  | 20.85 | 43.08 | 50.59 | Mean latency [14]: 46 s; Mean latency [15]: 33.57 s
4 | NC(=O)C[C@@H]1C[C@@H](Cc2c[nH]cn2)C[C@H](C[C@@H]2CCC(=O)N2Cc2ccccc2)C1 |  |  |  | 37.01 |  | 28.87 |  |  |  | Mean latency [17]: 27.59 s; Mean latency [18]: 43.72 s; Mean latency [10]: 51.7 s; Mean latency [12]: 42.81 s
5 | NC(=O)C[C@@H]1C[C@H](Cc2c[nH]cn2)C[C@H](C[C@@H]2CCC(=O)N2)C1 | 38.72 | 45.06 | 25.23 |  |  |  |  |  | 47.62 | 
6 | C[C@H]1C[C@@H](CC(N)=O)C[C@@H](C[C@@H]2CCC(=O)N2)C1 | 42.77 | 30.08 |  |  | 37.86 |  | 43.13 |  |  | 
7 | C[C@H]1C[C@@H](CC(N)=O)C[C@@H](C[C@@H]2CCC(=O)N2Cc2ccccc2)C1 | 22.15 | 26.87 |  | 42.2 | 26.49 | 32.87 |  | 36.26 | 47.48 | Mean latency [19]: 35.88 s; Mean latency [20]: 24.55 s; Mean latency [17]: 46.53 s
